Laboratory results taken from PMC5412920 (Journal of Clinical Pharmacology, 2016).
Where two headings read alike, the source gives them in different places. Marks after values point to notes of the source that are not given here.

What was measured:
[1] = NCT02093728 and NCT02046850; cited from earlier work
[2] = format: in vivo, human; conditions: for t1/2: arithmetic mean (SD); for AUC, geometric least-squares mean / Cmax, geometric least-squares mean: fixed-effect ANOVA; for Cmax / MRAUC (metabolite-to-parent AUC ratio) / MRCmax (metabolite-to-parent Cmax ratio) / AUCu / Cmax,u: geometric mean (gCV%); for tmax: median (min-max); for AUCu / Cmax,u: unbound
[3] = Hepatic impairment study: excretion in urine; format: in vivo, human
How it was run: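 Urine from hepatic-impairment and healthy subjects was collected at −12 to 0 h predose, then 0–6, 6–12, 12–24, 24–36 and 36–48 h, and every 24 h to 120 h after a single oral dose. Dosing followed an overnight fast, with fasting until 4 h postdose. Analytes were measured by LC-MS/MS (positive electrospray, MRM) against carbon-13 internal standards.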

[4] = Renal impairment study: excretion in urine and blood dialysate; format: in vivo, human
How it was run: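 Subjects were ESRD patients on haemodialysis or healthy subjects with creatinine clearance >80 mL/min, each given 50 mg orally while fasted. ESRD patients were dosed once after dialysis and, after a washout of ≥7 days, once 1 h before dialysis. Urine was collected predose and in intervals to 72 h. Dialysate spot samples were taken every 30 min, and parameters were derived by the area under the excretion rate curve method. Analysis was by LC-MS/MS.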

[5] = system: plasma proteins; experiment: Unbound fraction in plasma; format: in vitro ADME, human; conditions: healthy subjects; for fu,av: 50 mg, median (min-max)
How it was run: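 Unbound fraction was measured in human plasma by ultrafiltration after a single oral dose. Ultrafiltrate was analysed by LC-MS/MS in MRM mode with carbon-13 internal standards. Within each subject, the mean percentage unbound from 3 results was applied to all of that subject's samples to give the average fraction unbound (fu,av).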

[6] = format: in vivo, human; conditions: for t1/2: arithmetic mean (SD); for tmax: median (min-max)
[7] = ESRD, treatment period 1 (50 mg after dialysis)
[8] = ESRD, treatment period 2 (50 mg 1 h before dialysis)
[9] = severe hepatic impairment, 20 mg
[10] = healthy subjects, 50 mg, geometric mean (gCV%)
[11] = mild hepatic impairment, 50 mg, geometric mean (gCV%)
[12] = moderate hepatic impairment, 50 mg (N = 6) or 25 mg (N = 2), geometric mean (gCV%)
[13] = moderate hepatic impairment, 50 mg dose only
[14] = moderate hepatic impairment, 50 or 25 mg

O=C(NOCCO)c1cc2nc[nH]c2c(F)c1Nc1ccc(Br)cc1Cl [N‐desmethyl selumetinib]
AUC and Cmax as percentage of the parent compound [1]: ~7% | Cmax, ESRD/Healthy Ratio (90%CI) ([2]; ESRD treatment period 1 vs healthy): 84.48 (61.60, 115.86) % | AUC, ESRD/Healthy Ratio (90%CI) ([2]; ESRD treatment period 1 vs healthy, 50 mg): 91.95 (67.73, 124.83) % | AUC lower when dosed before vs after dialysis ([2]; ESRD, 50 mg): 10% | Cmax lower when dosed before vs after dialysis ([2]; ESRD, 50 mg): 15% | t1/2 [2, 7]: 6.28 (2.87) ^d h | AUC, geometric least-squares mean [2, 7]: 0.171 µg·h/mL | Cmax [2, 7]: 45.1 (40.4) ng/mL | tmax [2, 7]: 1.25 (0.50‐3.00) h | Cmax, geometric least-squares mean ([2]; ESRD, treatment period 1): 0.04515 µg/mL | MRAUC (metabolite-to-parent AUC ratio) ([2]; ESRD, treatment period 1): 0.0864 (45.9) ^d | MRCmax (metabolite-to-parent Cmax ratio) ([2]; ESRD, treatment period 1): 0.0623 (42.8) | t1/2 [2, 8]: 5.79 (2.52) ^d h | Cmax [2, 8]: 38.5 (57.7) ng/mL | tmax [2, 8]: 1.50 (1.00‐2.00) h | MRAUC (metabolite-to-parent AUC ratio) ([2]; ESRD, treatment period 2): 0.0930 (48.6) ^d | MRCmax (metabolite-to-parent Cmax ratio) ([2]; ESRD, treatment period 2): 0.0759 (35.9) | t1/2 ([2]; healthy subjects, 50 mg): 5.41 (1.40) h | AUC, geometric least-squares mean ([2]; healthy subjects, 50 mg): 0.1859 µg·h/mL | Cmax ([2]; healthy subjects, 50 mg): 53.4 (52.1) ng/mL | tmax ([2]; healthy subjects, 50 mg): 1.50 (1.00‐3.00) h | Cmax, geometric least-squares mean ([2]; healthy subjects): 0.05345 µg/mL | MRAUC (metabolite-to-parent AUC ratio) ([2]; healthy subjects): 0.0710 (38.4) | MRCmax (metabolite-to-parent Cmax ratio) ([2]; healthy subjects): 0.0619 (32.9) | AUCu [2, 7]: 2.10 (19.2) ^e ng·h/mL | Cmax,u [2, 7]: 0.561 (14.8) ^e ng/mL | AUCu ([2]; healthy subjects, 50 mg): 1.72 (14.4) ^e ng·h/mL | Cmax,u ([2]; healthy subjects, 50 mg): 0.619 (8.5) ^e ng/mL | dose excreted in urine ([3]; healthy subjects, 50 mg): 0.78% | dose excreted in urine ([3]; mild hepatic impairment, 50 mg): 0.64% | dose excreted in urine ([3]; moderate hepatic impairment): 0.20% | dose excreted in urine [3, 9]: 0.09% | dose excreted in dialysate ([4]; ESRD, dosed 1 h before dialysis): 0.089% | fraction excreted in urine ([4]; healthy subjects, 50 mg): 0.73% | median unbound fraction ([5]; in both studies): ~0.6% | fu,av ([5]; hepatic impairment study): 0.61 (0.54‐0.70) ^j % | fu,av ([5]; renal impairment study): 0.688 (0.659‐0.712) ^e % | AUC(0–t)/dose, geometric least-squares mean ([6]; healthy subjects, 50 mg): 4.841 ng·h/mL/mg | Cmax/dose, geometric least-squares mean ([6]; healthy subjects, 50 mg): 1.809 ng/mL/mg | t1/2 ([6]; healthy subjects, 50 mg): 9.24 (3.33) h | AUC(0–t)/dose [6, 10]: 4.84 (43.4) ng·h/mL/mg | Cmax/dose [6, 10]: 1.81 (57.0) ng/mL/mg | tmax ([6]; healthy subjects, 50 mg): 1.00 (1.00‐2.00) h | AUC(0-t)/dose lower than in healthy subjects ([6]; mild hepatic impairment): 49% | Cmax/dose lower than in healthy subjects ([6]; mild hepatic impairment): 56% | AUC(0–t)/dose, geometric least-squares mean ([6]; mild hepatic impairment, 50 mg): 2.445 ng·h/mL/mg | Cmax/dose, geometric least-squares mean ([6]; mild hepatic impairment, 50 mg): 0.8041 ng/mL/mg | t1/2 ([6]; mild hepatic impairment, 50 mg): 5.18 (1.51) ^f h | AUC(0–t)/dose [6, 11]: 2.45 (41.1) ng·h/mL/mg | Cmax/dose [6, 11]: 0.804 (57.7) ng/mL/mg | tmax ([6]; mild hepatic impairment, 50 mg): 1.50 (1.00‐4.00) h | AUC(0–t)/dose, Hepatic impairment/healthy ratio (90%CI) ([6]; mild vs healthy): 50.51 (28.28, 90.19) % | Cmax/dose, Hepatic impairment/healthy ratio (90%CI) ([6]; mild vs healthy): 44.44 (25.70, 76.85) % | AUC(0-t)/dose lower than in healthy subjects ([6]; moderate hepatic impairment): 62% | Cmax/dose lower than in healthy subjects ([6]; moderate hepatic impairment): 70% | AUC(0–t)/dose [6, 12]: 1.83 (129.6) ng·h/mL/mg | Cmax/dose [6, 12]: 0.548 (102.8) ng/mL/mg | t1/2 [6, 13]: 7.72 (2.92) ^i h | tmax [6, 13]: 1.25 (1.00‐1.50) ^f h | AUC(0–t)/dose, geometric least-squares mean [6, 14]: 1.826 ng·h/mL/mg | Cmax/dose, geometric least-squares mean [6, 14]: 0.5485 ng/mL/mg | AUC(0–t)/dose, Hepatic impairment/healthy ratio (90%CI) ([6]; moderate vs healthy): 37.72 (21.12, 67.37) % | Cmax/dose, Hepatic impairment/healthy ratio (90%CI) ([6]; moderate vs healthy): 30.31 (17.53, 52.42) % | MRCmax (metabolite-to-parent Cmax ratio) ([6]; severe hepatic impairment, 20 mg (N = 3), geometric mean (gCV%)): 0.00778 (29.2) ^h | Cmax/dose ([6]; severe hepatic impairment, 20 mg, geometric mean (gCV%)): 0.173 (44.3) ng/mL/mg | tmax [6, 9]: 2.00 (1.50‐2.00) ^h
